In publication PMC8586590 (Bioactive Materials, 2021):

How the values were obtained:
HepG2 cells = assay: Cell inhibition, MTT assay; type: cell-based; conditions: Homo sapiens, HepG2, 48 h
[1] = system: HepG2 3D multicellular spheroids; assay: Multicellular spheroid; type: cell-based; conditions: HepG2 MCSs, 100 μM, medium replaced every two days, 7 days, N=3
Method in brief: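 HepG2 3D spheroids held in 100 μM formulation, with medium replaced every two days; drug-free medium served as control. Spheroid volume calculated as V = 4/3πr³ from the radius and expressed relative to each spheroid's day-0 volume. Mean ± SD, N = 3.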

[2] = type: in vivo, Balb/c nude mice; conditions: i.v., 3 mg/kg HCPT-equivalent
Method in brief: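 Normal Balb/c nude mice (4–6 weeks, 16–19 g), six groups of five including saline, treated three times. Eye blood taken on days 1 and 5 after the third dose. For haematology, 300 μL into heparinised tubes; for biochemistry, 500 μL, centrifuged at 2500×g for 15 min and the supernatant used. Xenograft mice: body weight every three days and H&E of major organs at study end.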

HepG2-luci cells = assay: Lung metastasis model; type: in vivo, Balb/c nude mice; conditions: after 30 days, i.v., 3 mg/kg HCPT equivalent, four injections, N=5
Method in brief: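 Balb/c nude mice (4–6 weeks, 20 ± 2 g) received 1 × 10⁶ HepG2-luci cells in 200 μL serum-free DMEM via the tail vein. Six days later (day 0) they were randomised into six groups of five and dosed i.v. at 3 mg/kg HCPT-equivalent on days 0, 3, 6 and 9. Study ended at day 30: lungs fixed in Bouin's for 24 h and photographed, then formalin-fixed paraffin sections stained with H&E.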

CC[C@@]1(O)C(=O)OCc2c1cc1n(c2=O)Cc2cc3cc(O)ccc3nc2-1 [HCPT, 10-hydroxycamptothecin]
IC50 (HepG2 cells): 840 nM | MCS volume relative to initial volume [1]: stable volume | blood parameters RBC, WBC, HGB, PLT (hematotoxicity) ([2]; three times, N=5): deteriorated | body weight during treatment ([2]; tumor-bearing mice): obvious weight loss | bioluminescence signal of HepG2-luci cells in the lung (HepG2-luci cells): the strongest
